Screening data: PubChem, SRMLSC
Fibroblast inh: antiproliferative effect on LL 47 fibroblasts – human, LL 47 cells, CellTiter-Glo luminescence, primary screen | actives 1.1% (n = 85,000) | AID 719, 2007 | LL 47 human lung fibroblast viability, ATP luminescence; stronger effect = lower value | viability, % at 10 µM;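 active means viability at or below 50% in the single dose screen; inactive means viability above 50%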;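 further: compound exposure lasted 72 h before the ATP readout; 100% = median luminescence of untreated cell-only wells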
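Times – overnight cell rest, 72 h compound treatment at 37 °C · Test system – human lung fibroblast line LL 47, low passage · Amount – 1,150 cells in each well · Controls – cell-only wells, no compound · Doses – 0.1% DMSO in all compound wells · Measured by – CellTiter-Glo luminescence · Buffer or medium – IMEM plus 15% FBS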
PTEN del growth: growth suppression of PTEN-null HCT116, primary screen, cell-based, CellTiter-Glo; HCT116 PTEN-null viability, 60 h; stronger effect = lower value; viability, % at 10 µM; actives 1.2% (n = 140,000);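 active means viability at or below a set limit, 4 SD under the median of all tested compounds, cut at about 3.7% in these data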;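 further: PTEN knockout HCT116 line with beta catenin targeted HCT116 as companion control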
HCT116 bCat-KO: primary screen for growth suppressors in beta-catenin knockout HCT116 cells (colon tumor, human); HCT116 beta-catenin knockout viability, CellTiter-Glo, 60 h; stronger effect = lower value; viability, % at 10 µM; actives 1.5% (n = 140,000);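 active means viability at or under a set limit, the compound median less 4 SD, cut at about 6% in these data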;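 further: 0% = Hyamine 1622 control at 20 µM and 100% = untreated cell control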
HUVEC inhibit: inhibitors of HUVEC proliferation, primary screen, cell-based, 384-well | actives 1.1% (n = 86,000) | CellTiter-Glo luminescence, 72 h; stronger effect = lower value | viability, % at 10 µM (by protocol) | AID 648, 2007;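 active means viability at or below 30%; inactive means viability above 30%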;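 further: 100% = median luminescence of DMSO-only cell control wells on each plate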
H69AR inhibit: proliferation blockers of H69AR lung cancer cells, primary screen, cell-based, human, 86K library. H69AR lung tumor viability, ATP luminescence, 72 h; stronger effect = lower value. viability, % at 10 µM. actives 6% (n = 85,000). AID 598, 2007;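 active means viability at or below 40%; inactive means viability above 40%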;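 further: multidrug resistant small cell line overexpressing MRP-1 efflux transporter; 100% = mean luminescence of untreated control wells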
The depositor's hits bear a star; · = not tested or not shown. Only a selection was taken, and hits are over-represented in it overall.

SMILES	Fibroblast inh	PTEN del growth	HCT116 bCat-KO	HUVEC inhibit	H69AR inhibit
CCOc1cc(C)c(-c2onc(C(F)(F)F)c2-c2csc(C)n2)c(O)c1	88	58	79	39	3.9*
CC(=O)c1c(C)[nH]c(C(=O)CSc2nc3ccccc3c(=O)n2CCCN2CCOCC2)c1C	81	58	59	86	66
Cc1[nH]n(-c2ccccc2)c(=O)c1/C=N/NC(=O)COc1ccccc1[N+](=O)[O-]	·	16	24	·	·
CCCSc1nc(SCC(=O)NCc2ccccc2)c2c3c(sc2n1)COC(C)(CC)C3 (stereo not drawn)	87	97	96	67	37*
CC1(C)CC(NC(=O)c2coc(=O)c(Br)c2)CC(C)(C)N1	34*	92	87	81	0.7*
Cc1ccccc1N=C/C=C1/C=C(c2ccccc2)OC(C)(C)O1	94	76	81	95	87
Cc1cccc(N2CCN(c3nc4ccc(Cl)cc4n4cnnc34)CC2)c1C	29*	1.0*	0.8*	14*	2.1*
COc1cc2c(=O)n(Cc3ccccc3)c(=O)n(CC(=O)C(C)(C)C)c2cc1OC	95	·	·	84	90
Cc1cc(NC(=O)CSc2nc(C(C)C)nc3ccccc23)no1	75	28	26	73	14*
Cc1ccc(-c2noc(CCC(=O)NCC3CCN(Cc4cccc(C)c4)CC3)n2)cc1	76	52	46	69	73
CC(C)CCNC(=O)NC(=O)COc1c(F)c(F)cc(F)c1F	105	98	90	100	106
O=C(/C=C/c1ccccc1)c1ccc2c(c1)OCCCCO2	·	5	3.5*	·	·
O=C(COC(=O)CC12CC3CC(CC(Br)(C3)C1)C2)NC(=O)NCc1ccco1	103	84	67	96	100
COC(=O)CSC1=NS(=O)(=O)c2ccccc21	69	99	103	80	37*
CCOc1ccccc1Nc1nc(-c2sc(NC(=O)c3ccc([N+](=O)[O-])cc3)nc2C)cs1	·	1.5*	0.8*	·	·
CCOc1ccc(OCC)c(Nc2cc(C)nc3nc(C)nn23)c1	87	59	73	66	32*
Cc1cccc(C(=O)Oc2ccccc2C2C[C@]3(C)CC(=O)NC3N2C(=O)c2cccc(C)c2)c1 (stereo partly drawn)	96	100	90	98	90
COc1ccc(NC(=O)c2ccccc2NC(=O)COc2ccccc2)cc1	90	93	95	30	85
O=S(=O)(NC1CC1)c1ccc(S(=O)(=O)N2CCN3CCCC3C2)cc1 (stereo not drawn)	109	99	93	111	95
COc1cc2c3nnc(-c4ccc(F)cc4)c-3cn(Cc3ccc(C)cc3)c2cc1OC	68	97	85	38	43
CCC(C(=O)O/N=C(\N)c1ccc(Cl)cc1)c1ccccc1 (stereo not drawn)	91	82	93	84	70
O=C(N/N=C/c1ccccn1)c1cc(-c2ccc(Cl)cc2)nc2ccccc12	·	3.2*	3.7*	·	·
CCOc1ccc(-c2nnn(CC(=O)Nc3ccccc3OC)n2)cc1OCC	78	99	116	42	11*
CCCC(=O)OCCNc1cc(Sc2nc3ccccc3[nH]2)c2nonc2c1[N+](=O)[O-]	·	3.6*	3.6*	·	·
COc1ccc2cc(C)c3nnc(SCC(=O)Nc4nc(-c5ccc(F)cc5)cs4)n3c2c1	·	2.0*	2.7*	·	·
SMILES	Fibroblast inh	PTEN del growth	HCT116 bCat-KO	HUVEC inhibit	H69AR inhibit
Cc1ccc(C)c(N2CCN(CCCNC(=O)Cn3cc4c(n3)CCC(C)C4)CC2)c1 (stereo not drawn)	73	9	10	15*	46
COc1cc2c(cc1OC)C(c1ccc(-c3cc(Cl)ccc3Cl)o1)=NCC2	84	3.3*	7	77	56
CCOC(=O)N1CCN(C(=O)c2ccc3c(=O)n(CCC4=CCCCC4)c(=S)[nH]c3c2)CC1	91	48	62	78	43
Cc1c(O)ccc2c3c(c(=O)oc12)CCCC3	99	105	112	74	83
OC1CCN(c2c3c(nc4cc(-c5cccc(F)c5)nn24)CCCC3)CC1	98	61	74	74	95
CCOc1nc(Nc2ccc(OC)cc2)nc(OCC)n1	103	108	106	100	105
O=C(Nc1ccccn1)c1c(O)c2cccc3c2n(c1=O)CCC3	91	79	88	113	35*
Cc1nc(NCCc2ccc(S(N)(=O)=O)cc2)c2c3c(sc2n1)CCC3	·	86	84	·	·
COc1cc2[nH]c(=O)n(CCC(=O)N3CCN(c4cccc(C)c4C)CC3)c(=O)c2cc1OC	89	99	96	44	2.4*
CCC(C)(C)n1nnnc1CN1CCC(c2nc3ccc(C)cc3[nH]2)CC1	84	38	20	63	12*
CC1(C)Cc2c(c(N3CCOCC3)nc3snc(NC(=O)c4ccccc4)c23)CO1	94	102	99	110	37*
Cc1sc2nc(CN3CCOCC3)nc(NS(=O)(=O)c3ccccc3)c2c1C	105	97	99	94	89
Cc1ccc(NC2=Nc3ccccc3N3C2=Nc2c(c(C)nn2-c2ccccc2)C3c2ccc(O)c(O)c2)cc1 (stereo not drawn)	37*	1.1*	1.2*	15*	16*
COc1ccc(N(C(=O)CCl)C(C(=O)NCCc2ccccc2)c2cccs2)cc1 (stereo not drawn)	·	0.7*	1.6*	·	·
Cc1sc(NC(=O)c2ccc(Cl)s2)c(C(N)=O)c1C	88	92	104	60	11*
O=C(CSc1ccccn1)Nc1ccc2c(c1)oc1ccccc12	·	99	93	·	·
COCCCNC(=O)c1c(NC(=O)C2COc3ccccc3O2)sc2c1CCCC2 (stereo not drawn)	101	80	91	77	35*
Cc1ccc(-c2csc3nc(CSc4nnc(-c5ccc(Cl)cc5)n4C)[nH]c(=O)c23)cc1	·	91	92	·	·
Cc1cccc(Nc2nc(N)c([N+](=O)[O-])c(N3CC(C)CC(C)C3)n2)c1 (stereo not drawn)	·	1.8*	1.4*	·	·
CS(=O)(=O)N(Cc1ccco1)CC(O)Cn1c2ccccc2c2ccccc21 (stereo not drawn)	·	66	66	·	·
Cc1ccc(Nc2cc(C)nc3nnnn23)cc1	101	97	103	95	97
O=C(NCC1CCCO1)c1ccccc1 (stereo not drawn)	105	104	95	99	91
CCn1c(SCC(=O)Nc2sc3c(c2C#N)CCCC3)nnc1-c1ccncc1	97	94	97	99	0.9*
Cc1c(C(=O)NCc2ccccc2)oc2ccc(S(=O)(=O)N3CCC4(CC3)OCCO4)cc12	91	66	76	84	73
Cc1ccc(NC(=O)COc2ccc(/C=C3/SC(=Nc4ccccc4)N(Cc4cccnc4)C3=O)cc2)cc1	·	2.2*	2.7*	·	·
CC(=O)c1c[nH]c(C(=O)NCC2CCCO2)c1 (stereo not drawn)	·	101	96	·	·
